Measurements reported in ChEMBL document CHEMBL1145019, “The power of visual imagery in drug design. Isopavines as a new class of morphinomimetics and their human opioid receptor binding activity” (J Med Chem, 2003).
The source made the active and inactive calls. No cut-off for these calls is given here.

Legend:
[1] = target: Delta-type opioid receptor (Homo sapiens, UniProt P41143); experiment: In vitro binding affinity against cloned human Opioid receptor delta 1 expressed in HEK 293S cells; type: cell-based, HEK293
Delta-type opioid receptor, sequence (P41143 whole entry): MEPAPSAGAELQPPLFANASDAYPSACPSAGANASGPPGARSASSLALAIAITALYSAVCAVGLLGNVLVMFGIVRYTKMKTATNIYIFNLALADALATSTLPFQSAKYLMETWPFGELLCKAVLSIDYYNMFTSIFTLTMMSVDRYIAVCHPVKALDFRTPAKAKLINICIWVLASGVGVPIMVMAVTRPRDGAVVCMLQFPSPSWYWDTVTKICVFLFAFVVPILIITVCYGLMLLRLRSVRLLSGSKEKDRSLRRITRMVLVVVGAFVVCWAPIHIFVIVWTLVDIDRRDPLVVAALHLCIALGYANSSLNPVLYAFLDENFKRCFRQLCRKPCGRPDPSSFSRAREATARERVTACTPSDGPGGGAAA
Summary of the method: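 Compounds tested at 5 or 10 concentrations in duplicate, in 50 mM Tris, 3 mM MgCl2, 1 mg/mL BSA, pH 7.4. Bound radioactivity measured at equilibrium by filtration. Nonspecific binding defined with 10 µM naloxone. IC50 from a two-parameter logistic fit.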

[2] = target: Kappa-type opioid receptor (Homo sapiens, UniProt P41145); experiment: biochemical; type: cell-based, HEK293
Kappa-type opioid receptor, sequence (P41145 whole entry): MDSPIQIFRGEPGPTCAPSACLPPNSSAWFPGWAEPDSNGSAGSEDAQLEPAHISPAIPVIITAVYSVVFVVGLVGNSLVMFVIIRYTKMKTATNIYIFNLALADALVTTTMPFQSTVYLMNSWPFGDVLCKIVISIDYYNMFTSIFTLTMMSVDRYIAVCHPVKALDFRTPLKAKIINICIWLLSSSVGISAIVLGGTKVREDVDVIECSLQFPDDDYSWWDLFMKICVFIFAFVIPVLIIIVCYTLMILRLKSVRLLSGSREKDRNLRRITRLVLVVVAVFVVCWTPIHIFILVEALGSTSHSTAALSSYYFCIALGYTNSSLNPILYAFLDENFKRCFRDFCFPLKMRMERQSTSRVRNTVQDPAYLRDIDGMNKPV

[3] = Selectivity of mu IC50 to that of delta IC50 was calculated; NA means Insufficient binding potency
Summary of the method: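 Ratio = delta IC50 / mu IC50, from radioligand displacement on HEK-293S P2 membranes expressing human receptors. […] Tris 50 mM, MgCl2 3 mM, BSA 1 mg/mL, pH 7.4. Filtration at equilibrium; 10 µM naloxone defined nonspecific binding. IC50 from logistic fits.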

[4] = target: T1, Mu-type opioid receptor (Homo sapiens, UniProt P35372); experiment: biochemical; type: cell-based, HEK293
T1 sequence (P35372 whole entry): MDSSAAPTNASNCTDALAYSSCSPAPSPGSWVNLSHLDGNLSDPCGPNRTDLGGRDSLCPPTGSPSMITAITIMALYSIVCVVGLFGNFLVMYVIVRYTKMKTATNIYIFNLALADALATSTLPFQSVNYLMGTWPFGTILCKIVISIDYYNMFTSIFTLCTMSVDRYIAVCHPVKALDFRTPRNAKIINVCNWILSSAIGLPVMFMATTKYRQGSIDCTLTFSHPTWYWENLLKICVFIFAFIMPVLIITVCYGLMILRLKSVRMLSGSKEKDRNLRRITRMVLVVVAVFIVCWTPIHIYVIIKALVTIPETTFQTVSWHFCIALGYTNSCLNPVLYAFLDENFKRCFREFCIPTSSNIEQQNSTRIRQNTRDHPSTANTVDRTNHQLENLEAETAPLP

[5] = target: T1, Mu-type opioid receptor; experiment: Tested for effective concentration against cloned human Opioid receptor mu 1
Summary of the method: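 GTP[γ]35S binding using HEK-293S membranes expressing hμ (0.2 pmol/mg protein). Filtration after 1 h. Stimulated binding defined with 30 µM DAMGO. EC50 from a three-parameter logistic fit.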

Structure (SMILES): COc1cc2c(cc1OC)[C@@H]1c3cc(OC)c(OC)cc3[C@@H](C2)N(C)[C@H]1C
- IC50 [1]: > 5700 nM
- IC50 [2]: > 10000 nM
- NA [3]: inactive

Structure (SMILES): CC(=O)Oc1ccc2c(c1)[C@H]1c3cc(OC(C)=O)ccc3[C@H](C2)N(CC2CC2)[C@@H]1C
- IC50 [1]: 3300 nM
- IC50 [2]: 2020 nM
- IC50 [4]: 44 nM

Structure (SMILES): C[C@@H]1[C@H]2c3cc(NCc4ccccc4)ccc3C[C@@H](c3ccc(NCc4ccccc4)cc32)N1CC1CC1
- IC50 [1]: 49 nM
- IC50 [2]: 31 nM
- IC50 [4]: 7 nM

Structure (SMILES): C[C@@H]1[C@H]2c3cc(Br)ccc3C[C@@H](c3ccc(Br)cc32)N1CC1CC1
- IC50 [1]: > 10000 nM
- IC50 [2]: > 4900 nM
- IC50 [4]: 2050 nM

Structure (SMILES): C[C@@H]1[C@H]2c3cc(NCc4ccccc4)ccc3C[C@@H](c3ccc(NCc4ccccc4)cc32)N1C
- EC50 [5]: 4300 nM
- IC50 [1]: 120 nM
- IC50 [2]: 640 nM
- IC50 [4]: 8 nM

Structure (SMILES): C[C@@H]1[C@H]2c3cc(Br)ccc3C[C@@H](c3ccc(Br)cc32)N1C
- IC50 [1]: 8840 nM
- IC50 [2]: 6920 nM
- IC50 [4]: 360 nM

Structure (SMILES): Brc1ccc(CNc2ccc3c(c2)[C@H]2c4cc(NCc5ccc(Br)cc5)ccc4[C@H](C3)N3CCC[C@@H]23)cc1
- IC50 [1]: 5300 nM
- IC50 [2]: 7000 nM
- IC50 [4]: 120 nM

Structure (SMILES): C[C@@H]1[C@H]2c3cc(Nc4ccccc4)ccc3C[C@@H](c3ccc(Nc4ccccc4)cc32)N1C
- IC50 [1]: 530 nM
- IC50 [2]: 3600 nM
- IC50 [4]: 56 nM

Structure (SMILES): COc1ccc2c(c1)[C@H]1c3cc(OC)ccc3[C@H](C2)N2CCC[C@@H]12
- IC50 [1]: 4040 nM
- IC50 [2]: > 10000 nM
- IC50 [4]: 160 nM

Structure (SMILES): COc1ccc2c(c1)[C@H]1c3cc(OC)ccc3[C@H](C2)N(CC2CC2)[C@@H]1C
- IC50 [1]: 6630 nM
- IC50 [2]: 5330 nM
- IC50 [4]: 1030 nM

Structure (SMILES): COc1cc2c(cc1OC)[C@H]1c3cc(OC)c(OC)cc3[C@H](C2)N(C)[C@@H]1C
- IC50 [1]: > 10000 nM
- IC50 [2]: > 10000 nM
- IC50 [4]: > 10000 nM
- NA [3]: inactive

Structure (SMILES): Oc1ccc2c(c1)[C@H]1c3cc(O)ccc3[C@H](C2)N2CCC[C@@H]12
- IC50 [1]: 3800 nM
- IC50 [2]: 7200 nM
- IC50 [4]: 130 nM

Structure (SMILES): C[C@@H]1[C@H]2c3cc(O)ccc3C[C@@H](c3ccc(O)cc32)N1CC1CC1
- IC50 [1]: 460 nM
- IC50 [2]: 204 nM
- IC50 [4]: 6.4 nM

Structure (SMILES): CC(C)C[C@H]1[C@H]2c3ccccc3C[C@H](c3ccccc32)N1C
- IC50 [1]: > 8700 nM
- IC50 [2]: 2970 nM
- IC50 [4]: 1010 nM

Structure (SMILES): CN1CC[C@]23CCCC[C@H]2[C@H]1Cc1ccc(O)cc13 [LEVORPHANOL]
- IC50 [1]: 5.1 nM
- IC50 [2]: 4 nM

Structure (SMILES): C[C@@H]1[C@H]2c3ccccc3C[C@@H](c3ccccc32)N1Cc1ccccc1
- IC50 [1]: > 8800 nM
- IC50 [2]: > 5800 nM
- IC50 [4]: > 10000 nM

Structure (SMILES): C[C@@H]1[C@H]2c3cc(N4CCN(C)CC4)ccc3C[C@@H](c3ccc(N4CCN(C)CC4)cc32)N1CC1CC1
- IC50 [1]: 2040 nM
- IC50 [2]: 1600 nM
- IC50 [4]: 690 nM

Structure (SMILES): C[C@@H]1[C@H]2c3cc(N4CCN(C)CC4)ccc3C[C@@H](c3ccc(N4CCN(C)CC4)cc32)N1C
- IC50 [1]: 2500 nM
- IC50 [2]: 3200 nM
- IC50 [4]: 53 nM

Structure (SMILES): Fc1ccc2c(c1)[C@H]1c3cc(F)ccc3[C@H](C2)N2CCC[C@@H]12
- IC50 [1]: > 10000 nM
- IC50 [2]: > 6400 nM
- IC50 [4]: 103 nM

Structure (SMILES): C[C@H]1N[C@@H]2Cc3ccccc3[C@H]1c1ccccc12
- IC50 [1]: > 10000 nM
- IC50 [2]: > 10000 nM
- IC50 [4]: 650 nM

Structure (SMILES): CC(=O)N1[C@H](C)[C@H]2c3ccccc3C[C@H]1c1ccccc12
- IC50 [1]: > 10000 nM
- IC50 [2]: > 10000 nM
- IC50 [4]: > 9500 nM

Structure (SMILES): Brc1ccc2c(c1)[C@H]1c3cc(Br)ccc3[C@H](C2)N2CCC[C@@H]12
- IC50 [1]: 5020 nM
- IC50 [2]: 7400 nM
- IC50 [4]: 500 nM

Structure (SMILES): C[C@@H]1[C@H]2c3ccccc3C[C@@H](c3ccccc32)N1C
- IC50 [1]: > 10000 nM
- IC50 [2]: > 75000 nM
- IC50 [4]: 230 nM

Structure (SMILES): c1ccc2c(c1)C[C@@H]1c3ccccc3[C@H]2[C@@H]2CCCCN12
- IC50 [1]: > 10000 nM
- IC50 [2]: 7400 nM
- IC50 [4]: 390 nM

Structure (SMILES): c1ccc2c(c1)C[C@H]1c3ccccc3[C@H]2[C@@H]2CCCN12
- IC50 [1]: > 7800 nM
- IC50 [2]: 6100 nM
- IC50 [4]: 59 nM

Structure (SMILES): C[C@@H]1[C@H]2c3cc(N4CCOCC4)ccc3C[C@@H](c3ccc(N4CCOCC4)cc32)N1C
- IC50 [1]: 7500 nM
- IC50 [2]: > 10000 nM
- IC50 [4]: 690 nM

Structure (SMILES): C[C@@H]1[C@H]2c3cc(Nc4ccccc4)ccc3C[C@@H](c3ccc(Nc4ccccc4)cc32)N1CC1CC1
- IC50 [1]: 890 nM
- IC50 [2]: 1200 nM
- IC50 [4]: 82 nM

Structure (SMILES): CC(=O)Oc1ccc2c(c1)[C@H]1c3cc(OC(C)=O)ccc3[C@H](C2)N2CCC[C@@H]12
- IC50 [1]: 2900 nM
- IC50 [2]: > 6000 nM
- IC50 [4]: 220 nM

Structure (SMILES): CN1[C@@H]2Cc3ccccc3[C@@H](c3ccccc32)[C@@H]1Cc1ccccc1
- IC50 [1]: 3440 nM
- IC50 [2]: 1710 nM
- IC50 [4]: 1050 nM

Structure (SMILES): C[C@@H]1[C@H]2c3cc(O)ccc3C[C@@H](c3ccc(O)cc32)N1C
- IC50 [1]: 1300 nM
- IC50 [2]: 961 nM
- IC50 [4]: 16 nM

Structure (SMILES): C=CCN1[C@H](C)[C@H]2c3ccccc3C[C@H]1c1ccccc12
- IC50 [1]: > 9700 nM
- IC50 [2]: > 4000 nM
- IC50 [4]: 2000 nM

Structure (SMILES): CC(C)[C@H]1[C@H]2c3ccccc3C[C@H](c3ccccc32)N1C
- IC50 [1]: > 10000 nM
- IC50 [2]: 3410 nM
- IC50 [4]: 695 nM

Structure (SMILES): COc1ccc2c(c1)[C@H]1c3cc(OC)ccc3[C@H](C2)N(C)[C@@H]1C
- IC50 [1]: > 10000 nM
- IC50 [2]: > 10000 nM
- IC50 [4]: 420 nM
- NA [3]: inactive

Structure (SMILES): CN1[C@@H]2Cc3ccccc3[C@@H](c3ccccc32)[C@@H]1CCCO
- IC50 [1]: > 10000 nM
- IC50 [2]: > 10000 nM
- IC50 [4]: 1150 nM

Structure (SMILES): CC(=O)Oc1ccc2c(c1)[C@H]1c3cc(OC(C)=O)ccc3[C@H](C2)N(C)[C@@H]1C
- IC50 [1]: > 4700 nM
- IC50 [2]: > 9500 nM
- IC50 [4]: 200 nM

Structure (SMILES): C[C@@H]1[C@H]2c3ccccc3C[C@@H](c3ccccc32)N1CC1CC1
- IC50 [1]: > 10000 nM
- IC50 [2]: > 10000 nM
- IC50 [4]: 1080 nM

Structure (SMILES): C[C@H]1[C@H]2c3ccccc3C[C@H](c3ccccc32)N1C
- IC50 [1]: > 10000 nM
- IC50 [2]: > 10000 nM
- IC50 [4]: 611 nM

Structure (SMILES): COc1cc2c(cc1OC)[C@H]1c3cc(OC)c(OC)cc3[C@H](C2)N(CC2CC2)[C@@H]1C
- IC50 [1]: > 10000 nM
- IC50 [2]: > 10000 nM
- IC50 [4]: > 10000 nM
- NA [3]: inactive
